# Compounds with a hit are over-represented: about 1.9% of the library has one in this group of screens.
# TAG inh: inhibitors of triacylglycerol accumulation. inhibition, % at 12.5 µM. H9c2 cells, Nile Red lipid (TAG) fluorescence; cells loaded with 200 µM oleic acid. actives 0.66% (n = 230,000);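 active = pattern-corrected inhibition of lipid staining of at least 50% with the nuclear-stain viability signal not falling by more than 50%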;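 also: 0% = DMSO wells and 100% = triacsin C control wells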
# APJ antagonist: APJ receptor antagonism. P35414. CHO-K1 APJ beta-arrestin complementation, luminescence. inhibition, % at 20 µM. actives 0.32% (n = 330,000). AID 2521;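 active = inhibition above about 40% at 20 µM, limit read from the data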;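 also: cells challenged with 10 nM apelin-13 agonist together with compound; plate controls were apelin-13 plus DMSO wells for no effect and DMSO wells lacking apelin-13 for full effect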
# CCR6 antag: blocks CCL20-driven beta-arrestin recruitment at human CCR6; P51684; actives 0.49% (n = 340,000); inhibition, % at 20 µM; AID 493098; CHO-K1 CCR6 PathHunter beta-arrestin, luminescence, CCL20-stimulated;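 active = compounds whose inhibition of the agonist-driven luminescence signal at 20 µM reaches about 50%, limit read from the data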;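 also: cells stimulated with CCL20 at 14 nM final; plate controls were DMSO with CCL20 for no effect and DMSO without agonist for full effect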
# Target sequence (P51684 whole entry, looked up): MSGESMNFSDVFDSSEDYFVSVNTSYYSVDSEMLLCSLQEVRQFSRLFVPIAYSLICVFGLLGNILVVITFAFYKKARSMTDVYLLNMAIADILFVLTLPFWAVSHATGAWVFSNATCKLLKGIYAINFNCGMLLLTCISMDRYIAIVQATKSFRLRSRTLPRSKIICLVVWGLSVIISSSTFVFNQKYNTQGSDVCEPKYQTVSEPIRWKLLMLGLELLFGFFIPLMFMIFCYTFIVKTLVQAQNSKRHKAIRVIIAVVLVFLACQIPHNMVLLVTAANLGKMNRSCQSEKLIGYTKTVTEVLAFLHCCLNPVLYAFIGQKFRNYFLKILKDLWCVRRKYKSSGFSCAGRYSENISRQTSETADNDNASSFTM
# CXCR6 block: blocks human CXCR6 beta-arrestin recruitment | actives 0.36% (n = 360,000) | inhibition, % at 20 µM | CHO-K1 PathHunter CXCR6 beta-arrestin, luminescence | AID 602244; in the data active = inhibition above about 34%, passing the limit was not always enough;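 also: antagonist mode with CXCL16 agonist at 10 nM final; 0% = 10 nM CXCL16 with DMSO and 100% = unstimulated wells without agonist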
# Target sequence (O00574 whole entry, looked up): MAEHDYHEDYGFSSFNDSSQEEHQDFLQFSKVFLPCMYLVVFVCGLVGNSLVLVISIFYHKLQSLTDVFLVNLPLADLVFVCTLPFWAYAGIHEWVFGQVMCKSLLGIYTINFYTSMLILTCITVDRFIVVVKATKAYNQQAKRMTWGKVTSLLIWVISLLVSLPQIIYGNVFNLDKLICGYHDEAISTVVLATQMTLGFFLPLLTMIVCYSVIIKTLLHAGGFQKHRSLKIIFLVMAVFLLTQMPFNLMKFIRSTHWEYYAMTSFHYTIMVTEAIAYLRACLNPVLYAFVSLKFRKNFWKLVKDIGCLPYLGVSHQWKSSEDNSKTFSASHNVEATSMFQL
# EBI2 block: blocks human EBI2 receptor beta-arrestin signaling | P32249 | EBI2 beta-arrestin recruitment, luminescence, 7a,25-OHC stimulated | inhibition, % at 5 µM | actives 0.81% (n = 360,000) | AID 651636; in the data active = inhibition above about 38%;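 also: enzyme fragment complementation signal reports receptor beta-arrestin coupling in cells; 0% = agonist plus DMSO wells and 100% = wells without agonist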
# APJ ag: activates the human apelin receptor APJ; CHO-K1 APJ PathHunter beta-arrestin, luminescence; 0% DMSO wells, 100% apelin; activation, % at 20 µM; actives 0.11% (n = 330,000); AID 2520;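 active = activation more than six SD over the plate average, tested at 20 µM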;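 also: 0% = DMSO alone and 100% = apelin-13 at 10 nM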
#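 Test system: CHO-K1 APJ beta-arrestin complementation cell line | Compound: Single test compound dose, 20 µM final, 1% DMSO | Incubation: Compound 90 min 25 °C, reagent 1 h | Measured by: beta-gal luminescence | Read-out basis: APJ–arrestin association signal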
# EBI2 conf: confirmation of human EBI2 receptor antagonists | shares compounds with EBI2 block | EBI2 beta-arrestin luminescence, 7a,25-OHC antagonism | inhibition, % at 5 µM | actives 29% (n = 2,400) | AID 651997;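 active = inhibition of at least 50%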
# EBI2 agonist: counter-screen for EBI2 antagonists: EBI2 agonist activity; AID 652000; shares compounds with EBI2 block; activation, % at 5 µM; 2,400 tested, under 10 active; EBI2-expressing cells, agonist mode, luminescence, 60 min; 0% vehicle, 100% 7α,25-dihydroxycholesterol control;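 active = activation of at least 50%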
# bGal counter: inhibits E. coli beta-galactosidase, counter-screen for EBI2 antagonists | shares compounds with EBI2 block | purified beta-galactosidase, luminescent Galacton Star, 15 min | inhibition, % at 5 µM | actives 1% (n = 2,400);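 active = replicate-average signal at least 3 plate SD below neutral wells, shown as high inhibition, flagging enzyme-inhibiting false positives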;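 also: 0% = DMSO wells with enzyme and 100% = wells lacking enzyme; higher means stronger loss of beta-gal luminescence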
# Numbers without * were called inactive; nt = no result shown.
SMILES,TAG inh,APJ antagonist,CCR6 antag,CXCR6 block,EBI2 block,APJ ag,EBI2 conf,EBI2 agonist,bGal counter
CCc1ccc(/C=C2\SC(N3CCCC3)=NC2=O)cc1,-0.3,-12.8,0.9,4.8,73.4*,-2.6,39.9,1.0,9.2
Cc1ccc(Nc2ccc(NCc3ccccc3)nn2)cc1C,nt,3.8,-2.9,-10.9,65.0*,-4.3,44.6,1.2,5.4
Cc1cc(C)c(C)c(N=Nc2nc3ccccc3n2C)c1C,15.6,27.0,27.6,20.9,17.5,-6.2,nt,nt,nt
COc1cc(-c2nnc(SCc3c(F)cccc3Cl)o2)cc(OC)c1OC,-12.4,1.7,8.0,-2.2,41.6*,-2.4,46.8,0.8,0.2
COc1cc2cc(C(c3nnnn3C3CCCCC3)N(C)C3CCCCC3)c(=O)[nH]c2cc1OC (centres undefined),nt,8.4,-15.7,17.0,36.1*,-0.5,46.5,0.7,-0.8
Cc1cc2c(cc3c(=O)n(CC(=O)NCCCN4CC(C)CC(C)C4)ncn32)s1 (centres undefined),nt,-7.1,2.0,2.9,-10.8,-2.1,nt,nt,nt
COc1ccc(NC(=O)/C(C#N)=C/c2c(C)nn(-c3ccc(F)cc3)c2Cl)cc1OC,nt,0.0,11.9,-1.8,70.2*,5.0,53.2*,-0.5,-12.9
CCCOC(=O)C1=C(C)NC2=C(C(=O)CCC2)C1c1cccs1 (centres undefined),-24.6,-2.7,2.2,2.0,1.5,-2.8,nt,nt,nt
C=CCNc1nnnc2c1sc1nc(N3CCOCC3)c3c(c12)CCCC3,30.5,4.5,7.7,-5.4,51.5*,-4.0,19.1,0.3,1.8
O=C1NC(Cc2ccccc2)c2nc3cc(Cl)ccc3c(=O)n2-c2ccccc21 (centres undefined),nt,3.9,nt,nt,nt,-3.2,nt,nt,nt
COc1ccc(C(=O)c2ccc(N3CCN(C(=O)c4ccc(F)cc4)CC3)c(F)c2)cc1Br,-28.1,19.1,15.3,0.1,65.2*,0.3,21.7,1.3,5.2
COc1ccccc1/C=C/C(=O)N1CCN(S(=O)(=O)c2cc(C)ccc2C)CC1,-5.0,9.3,7.5,0.7,85.3*,-5.3,76.0*,-1.4,-19.7
O=C(COC(=O)CC1CCCC1)Nc1ccc(Cl)cc1,-18.8,16.5,3.9,8.3,4.6,-2.7,nt,nt,nt
O=C(CN1CCN(S(=O)(=O)c2cc(Cl)ccc2Cl)CC1)Nc1ccc2c(c1)OCCO2,-1.0,5.3,4.1,12.5,10.2,2.5,nt,nt,nt
O=C(COC(=O)c1cnccn1)c1ccc2ccccc2c1,-7.5,30.3,30.7,10.5,-4.5,-1.7,nt,nt,nt
Cc1ccc(N=Nc2c(N)[nH]n3c(=O)cc(C)nc23)cc1,10.3,nt,14.5,-1.3,-5.5,nt,nt,nt,nt
COc1ccccc1N1CCN(C(=O)c2cc(-c3cccc(Cl)c3)on2)CC1,nt,-3.7,-4.3,0.9,72.1*,-4.8,33.5,-2.0,-9.9
Cc1ccc(-n2c(-c3ccco3)nc3c(cnn3-c3ccc(C)cc3)c2=O)cc1,-28.7,-9.1,25.7,5.1,36.0,-3.9,nt,nt,nt
CCOC(=O)C1CCN(C(=O)/C=C/c2ccc3c(c2)OCO3)CC1,7.5,7.4,2.3,8.9,55.8*,-3.3,33.4,-0.6,-8.8
CCOC(=O)C1(Cc2ccc(OC)cc2)CCN(C(=O)c2cc3ccccc3[nH]2)CC1,-8.2,-5.6,13.6,2.8,67.4*,-2.8,35.4,-1.2,-2.7
O=C(C(=O)N1CCC(c2ccccc2)CC1)c1cccc([N+](=O)[O-])c1,nt,nt,nt,nt,19.3,nt,nt,nt,nt
CCN(C[C@H]1N[C@@](Cc2ccccc2)(C(=O)OC)[C@H]2C(=O)N(Cc3ccccc3)C(=O)[C@@H]12)C(=O)Nc1ccc(C(F)(F)F)cc1,11.7,-12.3,-4.2,-3.6,16.1,-3.3,nt,nt,nt
CN(C)CCCNc1cc(C(C)(C)C)nc2c(-c3ccc(Cl)cc3)cnn12,130.2,17.4,nt,-7.4,3.1,1.1,nt,nt,nt
Cc1cc(Cl)c2oc(C(=O)N3CCN(C(=O)c4ccco4)CC3)c(C)c2c1,nt,-41.6,7.8,1.4,44.4*,3.2,19.9,-1.6,-7.2
Cc1ccc(CNC(=O)/C=C/c2ccc(S(=O)(=O)NCc3ccco3)cc2)cc1,nt,3.8,14.1,14.1,44.5*,-1.7,27.4,-0.2,-1.3
SMILES,TAG inh,APJ antagonist,CCR6 antag,CXCR6 block,EBI2 block,APJ ag,EBI2 conf,EBI2 agonist,bGal counter
CCc1nn(CC(=O)NCCCN(C)Cc2ccccc2)c(=O)c2cc3sc(C)cc3n12,nt,18.3,16.1,15.6,2.5,-2.8,nt,nt,nt
O=C1c2ccccc2-c2c1cccc2C(=O)N1CCCCCC1,nt,-0.7,-1.1,-1.2,7.0,-0.7,nt,nt,nt
O=Cc1c(NCCc2ccc(F)cc2)c2ccccc2[nH]c1=O,nt,15.6,11.3,3.9,44.6*,0.3,4.0,-1.2,-9.4
CC(=O)OC[C@@H]1CN(Cc2ccccc2)C[C@H](n2cnc3c(NCC(C)C)ncnc32)O1,10.4,nt,nt,1.5,-5.3,nt,nt,nt,nt
Cc1ccc(OCCCC(=O)N2CCN(S(=O)(=O)c3cccc(F)c3)CC2)cc1,10.9,-60.0,15.0,6.2,52.8*,-5.7,12.9,-1.2,-13.6
O=C(Nc1cccc(OC(F)(F)F)c1)c1ccc(-c2cccnc2)c2ccoc12,12.4,nt,nt,-1.8,37.5*,nt,29.3,-1.0,-15.4
Cc1ccc(Nc2ccc(C(=O)NC3CCCCC3)cn2)cc1,12.5,-13.0,10.5,-2.5,83.7*,-0.1,57.6*,0.2,-10.7
COc1ccc(S(=O)(=O)N2CCN(C(=O)c3cc(-c4ccc(C)cc4)n[nH]3)CC2)cc1,3.7,-21.3,9.5,3.6,74.5*,-2.6,48.7,1.5,2.6
Cc1ccc(CNC(=O)C2CCN(S(=O)(=O)c3ccc4c(c3)CC(C)N4C(=O)C3CC3)CC2)cc1 (centres undefined),nt,-8.9,9.4,-7.2,79.5*,22.2,45.3,0.6,3.3
COc1cccc2c1C(=O)c1c(O)c3c(c(O)c1C2=O)C[C@@](O)(C(C)=O)C[C@@H]3O[C@H]1C[C@H](N)[C@H](O)[C@H](C)O1,-18.3,nt,23.9,20.0,-7.0,nt,nt,nt,nt
CCc1nc2ccc(C(=O)NCCCN(C)C)cn2c1N(C)Cc1ccc(OC)cc1,14.1,nt,nt,0.9,-4.2,nt,nt,nt,nt
Cc1ccc(C)c(S(=O)(=O)N2CCN(C(=O)CNC(=O)c3ccc4ccccc4c3)CC2)c1,-4.7,6.9,11.6,8.2,62.8*,0.4,50.0,0.8,3.5
CCCCn1nnnc1C(c1cccc2ccccc12)N1CCN(C/C=C/c2ccccc2)CC1 (centres undefined),nt,nt,nt,19.2,44.4*,nt,30.2,0.1,3.7
CC(C)c1ccc(C2CC(c3ccc(Br)cc3)=NN2C(N)=S)cc1 (centres undefined),nt,3.6,25.4,16.7,72.1*,0.5,59.5*,-1.7,-10.8
